Tests used:
[1] = Storage modulus / gel forming of peptide gel with PBS; type: physicochemical
[2] = Solubility in pure water at room temperature; type: physicochemical; conditions: for Soluble or not at R.T.: room temperature; for solubility: water
TEM of peptide hydrogel = type: physicochemical; conditions: 6 mg ml^-1 peptide, hydrogel with PBS, 1% phosphotungstic acid stain
In short: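 Peptide was dissolved in pure water at 6 mg ml−1, then 10× PBS was added to give at most 1× PBS. The resulting hydrogel was dropped onto a copper grid and the excess blotted with filter paper. It was negatively stained with 1% phosphotungstic acid for 15 s, air-dried and imaged by transmission electron microscopy.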

[3] = test system: gastric or colon submucosal layer; experiment: Mucosal elevation by submucosal injection; type: in vivo; conditions: 0.5 ml of 1% w/v PRVDP9 or 10 mg ml^-1 sodium hyaluronate, rabbit, 30 min

Molecule | Gel forming ([1]; 1% w/v peptide) | Gel forming ([1]; 2% w/v peptide) | Soluble or not at R.T. ([2]; 1% w/v) | Soluble or not at R.T. ([2]; 2% w/v) | solubility [2] | further results
Ac-PKLDLKLDP-NH2 [PKLDP9, AC-PKLDLKLDP-amide] | No | No | Yes | Yes | – | –
Ac-PRIDIRIDP-NH2 [PRIDP9, AC-PRIDIRIDP-amide] | No | No | Yes | Yes | – | –
Ac-PRVEVRVEP-NH2 [PRVEP9, Ac-PRVEVRVEP-amide] | – | – | No | – | – | Soluble or not at R.T. ([2]; 0.5% w/v): No
Ac-PKIEIKIEP-NH2 [PKIEP9, AC-PKIEIKIEP-amide] | No | – | Yes | – | – | Gel forming ([1]; 0.5% w/v peptide): No; Soluble or not at R.T. ([2]; 0.5% w/v): Yes
Ac-VRVDVRVDV-NH2 [VRVDV9, AC-VRVDVRVDV-NH2] | – | – | – | – | < 30 mg/mL | –
Ac-PRVDVRVDP-NH2 [PRVDP9, AC-PRVDVRVDP-NH2] | Yes | Yes | Yes | Yes | ≥ 40 mg/mL | Gel forming when mixed with PBS (vial turned upside down) ([1]; 1%, 2%, 3% w/v in pure water, 10× PBS added to not exceed 1×, stand 10 seconds): good gel-forming ability; Storage modulus of peptide gel (in words) ([1]; 3% w/v peptide, gel with PBS, recorded at 1 Hz): almost equivalent to that of 2.5% w/v RADA; Nanostructure by TEM (TEM of peptide hydrogel): formed a dense nanofiber scaffold; Solubility (comparison, in words) [2]: superior solubility as compared with PRVD9; HE staining of colonic mucosa after submucosal injection [3]: showed a bulge, and the cavity was evenly filled with red-stained self-assembling peptides
Ac-RVDVRVDV-NH2 [RVDV8, AC-RVDVRVDV-NH2] | – | – | – | – | < 30 mg/mL | –
Ac-PKVEVKVEP-NH2 [PKVEP9, AC-PKVEVKVEP-amide] | Yes | Yes | Yes | Yes | ≥ 40 mg/mL | –
CC(=O)N[C@@H](CCCNC(=N)N)C(=O)N[C@@H](C)C(=O)N[C@@H](CC(=O)O)C(=O)N[C@@H](C)C(=O)N[C@@H](CCCNC(=N)N)C(=O)N[C@@H](C)C(=O)N[C@@H](CC(=O)O)C(=O)N[C@@H](C)C(=O)N[C@@H](CCCNC(=N)N)C(=O)N[C@@H](C)C(=O)N[C@@H](CC(=O)O)C(=O)N[C@@H](C)C(=O)N[C@@H](CCCNC(=N)N)C(=O)N[C@@H](C)C(=O)N[C@@H](CC(=O)O)C(=O)N[C@@H](C)C(N)=O [RADA16, AC-RADARADARADARADA-NH2, reference compound] | – | – | – | – | < 30 mg/mL | Concentration of peptide solution at which it self-assembled into a gel ([1]; peptide solution, without triggering): 3 % w/v

Reference: paper PMC9417066 (Nanoscale Advances, 2021)
